# Active and inactive are the calls of the source.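 The calls were made as follows: active = fitted curve reaches a 35% absorbance drop at both wavelengths in duplicate, with AC35 under 50 µM; inactive = the rest, including signal rising instead of falling.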
# Test system: not listed separately
# Experiment: pyoverdine output of iron-starved P. aeruginosa PAK, dose response, PAK wild type, OD405, dry powder, set 2 (AID 624106)
# Conditions: P. aeruginosa PAK + EDDHA, OD405 pyoverdine, 28 h; at 100 µM (top of the series)
# In short: (§1)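 Incubation: compound exposure 28 h at 30 °C, humidified; Assay system: WT P. aeruginosa PAK; Buffer or medium: succinate M9 pH 7.0 plus 2 µM EDDHA; Dosing: compound dose series, final 15 nM up to 100 µM.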
row,Structure (SMILES),"activity change, negative = inhibition"
1,CCCCC(C#N)c1ccc(Cl)cc1 (centres undefined),-7.02% (inactive)
2,CN(C)CCCC(C#N)c1ccc(Cl)cc1 (centres undefined),-3.43% (inactive)
3,Clc1ccc(C(c2cccc(Cl)n2)c2nn[nH]n2)cc1 (centres undefined),11.9% (inactive)
4,CCCCC(C#N)c1ccc(F)cn1 (centres undefined),-12.4% (inactive)
5,CN(C)CCCC(C#N)c1ccc(F)cc1 (centres undefined),-12.9% (inactive)
6,CCCCC(C#N)c1ccccn1 (centres undefined),-4.26% (inactive)
7,CCCCC(C#N)c1ccc(Cl)cn1 (centres undefined),-7.7% (inactive)
8,CCCCC(C#N)c1ccc(F)cc1 (centres undefined),-5.09% (inactive)
9,COCCOCCC(C#N)c1ccc(Cl)cc1 (centres undefined),-2.61% (inactive)
10,CCCCC(c1ccc(Cl)cc1)c1nn[nH]n1 (centres undefined),-8.03% (inactive)
11,N#CC1c2ccc(Cl)cc2CCc2cccnc21 (centres undefined),-13.8% (inactive)
12,N#CC(c1ccc(C(F)(F)F)c(Cl)n1)c1ccccc1OC(F)(F)F (centres undefined),-16% (inactive)
13,COCCC(C#N)c1ccc(Cl)cc1 (centres undefined),-2.12% (inactive)
14,COCCOCCC(C#N)c1ccc(F)cc1 (centres undefined),-8.85% (inactive)
15,COCCNC(C#N)c1ccc(Cl)cc1 (centres undefined),-12.1% (inactive)

# Test system: P. aeruginosa PAK + EDDHA, OD405 pyoverdine, 28 h
# Experiment: as above
# Conditions: not given
# In short: as §1
row,Structure (SMILES),AC35
1,N#CC(c1ccc(Cl)cc1)c1cccc(C(F)(F)F)n1 (centres undefined),19.3 µM
2,N#Cc1cccc(C(C#N)c2ccc(F)cc2)n1 (centres undefined),> 100 µM (inactive)
3,N#CC(c1cccc(Cl)n1)c1ccc(Cl)cc1F (centres undefined),25.9 µM
4,N#CC(c1ccc(Cl)cc1)c1cccc(Cl)n1 (centres undefined),67 µM
5,N#CC(c1ccc(Cl)cc1)c1ccccn1 (centres undefined),> 100 µM (inactive)
6,N#CC(c1cccc(C(F)(F)F)n1)c1ccc(Cl)cc1F (centres undefined),18.8 µM
7,N#CC(c1ccc(Cl)cc1)N1CCCC1 (centres undefined),> 100 µM (inactive)
8,N#CC(c1ccc(F)cc1)c1cccc(C(F)(F)F)n1 (centres undefined),45.4 µM
9,COCCC(C#N)c1ccc(F)cc1 (centres undefined),> 100 µM (inactive)
